Columns and labels:
[1] = system: L. amazonensis promastigotes; test: Susceptibility assay in promastigotes; type: cell-based, Leishmania amazonensis (MHOM/BR/77/LTB0016 strain); details: Leishmania amazonensis, 72 h, read-out: Promastigotes IC50 + SD
[2] = Cytotoxicity in mouse peritoneal macrophages; type: cell-based, BALB/c mice; details: BALB/c, Macrophages CC50 + SD, resazurin
Summary of the method: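 Peritoneal lavage cells from BALB/c mice, in RPMI + 10% heat-inactivated FBS, seeded at 3 × 10⁵ macrophages/mL, left to adhere 2 h at 33°C, 5% CO₂; non-adherent cells washed off with PBS. Test compound from 650 µM top, 8 serial 1:2.5 dilutions, quadruplicate, 48 h. Then 3 mM resazurin (stock), fluorescence after 4 h; CC50 by non-linear curve fit; at least three independent trials.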

SMILES: C[C@@H]1[C@H](O)[C@@H](C)/C=C/C=C/C=C/C=C/C=C/C=C/C=C/[C@H](O[C@@H]2O[C@H](C)[C@@H](O)[C@H](N)[C@@H]2O)C[C@@H]2O[C@](O)(C[C@@H](O)C[C@@H](O)[C@H](O)CC[C@@H](O)C[C@@H](O)CC(=O)O[C@H]1C)C[C@H](O)[C@H]2C(=O)O [Amphotericin B]
- IC50 [1]: 30 ± 14 nM
- CC50 at 48 h [2]: 5800 ± 500 nM
